{"source": "ChEMBL document CHEMBL1122125", "about": "“Synthesis and in vivo antitumor activity of potential 5-fluorouracil prodrugs” (1982)", "format_in_all_cases": "functional", "key": {"[1]": {"system": "Mus musculus", "test": "Antitumor activity was determined for average weight on day 1 against P-388 leukemia in mice at a dose of 600 mg/kg", "how_it_was_run": "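Male B6D2F1J mice, groups of 5, inoculated ip with 10⁶ P-388 cells on day 0. Drug given ip on days 1-4 (qd × 4) in sterile saline, or in 10% Tween 80 for the poorly water-soluble thioether. Average weight per mouse recorded on day 1, with reweighing on day 7 for percent weight change. Untreated control groups had 10-17 animals per experiment.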"}, "[2]": {"system": "Mus musculus", "test": "Antitumor activity was determined for average weight on day 1 against P-388 leukemia in mice at a dose 150 of mg/kg", "how_it_was_run": "(§1)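 Male B6D2F1J mice given 10⁶ P-388 cells ip on day 0, then treated ip once daily on days 1-4 (qd × 4), 5 mice per dose group. Compounds dosed in sterile saline, except one lipophilic thioether given in 10% Tween 80. Mice weighed on days 1 and 7; mean weight per mouse on day 1 and 7-day weight change reported in g and as percent.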"}, "[3]": {"system": "Mus musculus", "test": "Percent increase in life span against P-388 leukemia in mice was determined at a dose of 340 mg/kg", "settings": "P388", "how_it_was_run": "(§2)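 Male B6D2F1J mice, 5 per dose group, received 10⁶ P-388 cells ip on day 0. Dosing was ip qd × 4 on days 1-4 in sterile saline, or 10% Tween 80 for the butyl thioether. Median survival times of treated (T) and untreated control (C, 10-17 mice) groups were compared: %ILS = [(T/C) − 1]100. Weights taken on days 1 and 7.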"}, "[4]": {"system": "Mus musculus", "test": "Percent increase in life span against P-388 leukemia in mice was determined at a dose of 680 mg/kg", "settings": "P388", "how_it_was_run": "as §2"}, "[5]": {"system": "Mus musculus", "test": "Antitumor activity was determined for average 7-day weight change against P-388 leukemia in mice at a dose of 170 mg/kg", "how_it_was_run": "as §1"}, "[6]": {"system": "Mus musculus", "test": "Percent increase in life span against P-388 leukemia in mice was determined at a dose of 300 mg/kg", "settings": "P388", "how_it_was_run": "as §2"}, "[7]": {"system": "Mus musculus", "test": "Antitumor activity was determined for survival range of mice against P-388 leukemia in mice at a dose of 75 mg/kg", "how_it_was_run": "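Male B6D2F1J mice, 5 per dose group, implanted ip with 10⁶ P-388 leukemia cells on day 0. Drug given ip daily on days 1-4 (qd × 4) in sterile saline, or in 10% Tween 80 for the butyl thioether. Survival range recorded in days. Untreated control groups had 10-17 animals per experiment. Mice weighed on days 1 and 7.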"}, "[8]": {"system": "Mus musculus", "test": "Antitumor activity was determined for median survival of mice against P-388 leukemia in mice at a dose of 680 mg/kg", "how_it_was_run": "(§3)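 Male B6D2F1J mice implanted ip with 10⁶ P-388 cells on day 0; test agents given ip on days 1–4 (qd × 4) in sterile saline, or in 10% Tween 80 for the lipophilic thioether. Groups of 5 treated mice, with 10–17 untreated controls per experiment. Mice weighed on days 1 and 7 to give the 7-day weight change in g and %. Survival recorded in days as median and range.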"}, "[9]": {"system": "Mus musculus", "test": "Antitumor activity was determined for survival range of mice against P-388 leukemia in mice at a dose of 150 mg/kg", "how_it_was_run": "as §3"}, "[10]": {"system": "Mus musculus", "test": "Antitumor activity was determined for median survival of mice against P-388 leukemia in mice at a dose of 340 mg/kg", "how_it_was_run": "as §3"}, "[11]": {"system": "Mus musculus", "test": "Antitumor activity was determined for 7-day average percent weight change against P-388 leukemia in mice at a dose of 340 mg/kg", "how_it_was_run": "as §1"}, "[12]": {"system": "Mus musculus", "test": "Antitumor activity was determined for 7-day average percent weight change against P-388 leukemia in mice at a dose of 600 mg/kg", "how_it_was_run": "as §1"}, "[13]": {"system": "Mus musculus", "test": "Antitumor activity was determined for 7-day average percent weight change against P-388 leukemia in mice at a dose of 75 mg/kg", "how_it_was_run": "as §1"}}, "data": [{"smiles": "CC[C@H]1OC(n2cc(F)c(=O)[nH]c2=O)[C@H](O)[C@@H]1O", "note": "(stereo partly drawn)", "values": [{"measurement": "Average weight", "setting": "[1]", "value": 23.2, "unit": "g mouse-1"}, {"measurement": "Average weight", "setting": "[2]", "value": 25.8, "unit": "g mouse-1"}, {"measurement": "ILS at 340 mg/kg", "setting": "[3]", "value": 45, "unit": "%"}, {"measurement": "ILS at 680 mg/kg", "setting": "[4]", "value": 54, "unit": "%"}, {"measurement": "Average weight", "setting": "[5]", "value": 1.6, "unit": "g mouse-1"}, {"measurement": "ILS at 300 mg/kg", "setting": "[6]", "value": 54, "unit": "%"}, {"measurement": "Survival range", "setting": "[7]", "value": 14}, {"measurement": "Survival median", "setting": "[8]", "value": 17}, {"measurement": "Survival range", "setting": "[9]", "value": 15}, {"measurement": "Survival median", "setting": "[10]", "value": 16}, {"measurement": "Weight change", "setting": "[11]", "value": 5, "unit": "%"}, {"measurement": "Weight change", "setting": "[12]", "value": -10, "unit": "%"}, {"measurement": "Weight change", "setting": "[13]", "value": 9, "unit": "%"}]}]}
